According to ChEMBL document CHEMBL5120972, “Small-Molecule Inhibitors of the MLL1 CXXC Domain, an Epigenetic Reader of DNA Methylation” (ACS Med Chem Lett, 2022):
Calls of active or inactive are those of the source. The calls are words filed in the database; no cut-off is given here.

system: MV4-11; assay: Anti-proliferative activity against human MV4-11 cells harboring MLL fusion protein assessed as inhibition of cell viability upto 120 uM for 72 hrs by MTT assay; format: functional, cell-based
In short: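 MV4-11 MLL-fusion leukemia cells are exposed to compound across a concentration range for 72 h. Growth is read out by MTT assay, with three replicates.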

SMILES	Activity
C=CC(=O)N1CCC(C(=O)OCC)(c2ccccc2)CC1	Active

molecular target: Histone-lysine N-methyltransferase 2A (Homo sapiens, UniProt Q03164); assay: Inhibition of GST-tagged human MLL1 (1147 to 1203 residues) expressed in Escherichia coli BL21 cells incubated for 30 mins by fluorescence polarization assay
In short: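 Competition fluorescence polarization assay. CXXC domain protein is held at 2× its own KD. All domains are expressed and purified by the same method. Standard deviations come from three separate measurements.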

Chain of Histone-lysine N-methyltransferase 2A (Q03164 1-2718 limits assumed): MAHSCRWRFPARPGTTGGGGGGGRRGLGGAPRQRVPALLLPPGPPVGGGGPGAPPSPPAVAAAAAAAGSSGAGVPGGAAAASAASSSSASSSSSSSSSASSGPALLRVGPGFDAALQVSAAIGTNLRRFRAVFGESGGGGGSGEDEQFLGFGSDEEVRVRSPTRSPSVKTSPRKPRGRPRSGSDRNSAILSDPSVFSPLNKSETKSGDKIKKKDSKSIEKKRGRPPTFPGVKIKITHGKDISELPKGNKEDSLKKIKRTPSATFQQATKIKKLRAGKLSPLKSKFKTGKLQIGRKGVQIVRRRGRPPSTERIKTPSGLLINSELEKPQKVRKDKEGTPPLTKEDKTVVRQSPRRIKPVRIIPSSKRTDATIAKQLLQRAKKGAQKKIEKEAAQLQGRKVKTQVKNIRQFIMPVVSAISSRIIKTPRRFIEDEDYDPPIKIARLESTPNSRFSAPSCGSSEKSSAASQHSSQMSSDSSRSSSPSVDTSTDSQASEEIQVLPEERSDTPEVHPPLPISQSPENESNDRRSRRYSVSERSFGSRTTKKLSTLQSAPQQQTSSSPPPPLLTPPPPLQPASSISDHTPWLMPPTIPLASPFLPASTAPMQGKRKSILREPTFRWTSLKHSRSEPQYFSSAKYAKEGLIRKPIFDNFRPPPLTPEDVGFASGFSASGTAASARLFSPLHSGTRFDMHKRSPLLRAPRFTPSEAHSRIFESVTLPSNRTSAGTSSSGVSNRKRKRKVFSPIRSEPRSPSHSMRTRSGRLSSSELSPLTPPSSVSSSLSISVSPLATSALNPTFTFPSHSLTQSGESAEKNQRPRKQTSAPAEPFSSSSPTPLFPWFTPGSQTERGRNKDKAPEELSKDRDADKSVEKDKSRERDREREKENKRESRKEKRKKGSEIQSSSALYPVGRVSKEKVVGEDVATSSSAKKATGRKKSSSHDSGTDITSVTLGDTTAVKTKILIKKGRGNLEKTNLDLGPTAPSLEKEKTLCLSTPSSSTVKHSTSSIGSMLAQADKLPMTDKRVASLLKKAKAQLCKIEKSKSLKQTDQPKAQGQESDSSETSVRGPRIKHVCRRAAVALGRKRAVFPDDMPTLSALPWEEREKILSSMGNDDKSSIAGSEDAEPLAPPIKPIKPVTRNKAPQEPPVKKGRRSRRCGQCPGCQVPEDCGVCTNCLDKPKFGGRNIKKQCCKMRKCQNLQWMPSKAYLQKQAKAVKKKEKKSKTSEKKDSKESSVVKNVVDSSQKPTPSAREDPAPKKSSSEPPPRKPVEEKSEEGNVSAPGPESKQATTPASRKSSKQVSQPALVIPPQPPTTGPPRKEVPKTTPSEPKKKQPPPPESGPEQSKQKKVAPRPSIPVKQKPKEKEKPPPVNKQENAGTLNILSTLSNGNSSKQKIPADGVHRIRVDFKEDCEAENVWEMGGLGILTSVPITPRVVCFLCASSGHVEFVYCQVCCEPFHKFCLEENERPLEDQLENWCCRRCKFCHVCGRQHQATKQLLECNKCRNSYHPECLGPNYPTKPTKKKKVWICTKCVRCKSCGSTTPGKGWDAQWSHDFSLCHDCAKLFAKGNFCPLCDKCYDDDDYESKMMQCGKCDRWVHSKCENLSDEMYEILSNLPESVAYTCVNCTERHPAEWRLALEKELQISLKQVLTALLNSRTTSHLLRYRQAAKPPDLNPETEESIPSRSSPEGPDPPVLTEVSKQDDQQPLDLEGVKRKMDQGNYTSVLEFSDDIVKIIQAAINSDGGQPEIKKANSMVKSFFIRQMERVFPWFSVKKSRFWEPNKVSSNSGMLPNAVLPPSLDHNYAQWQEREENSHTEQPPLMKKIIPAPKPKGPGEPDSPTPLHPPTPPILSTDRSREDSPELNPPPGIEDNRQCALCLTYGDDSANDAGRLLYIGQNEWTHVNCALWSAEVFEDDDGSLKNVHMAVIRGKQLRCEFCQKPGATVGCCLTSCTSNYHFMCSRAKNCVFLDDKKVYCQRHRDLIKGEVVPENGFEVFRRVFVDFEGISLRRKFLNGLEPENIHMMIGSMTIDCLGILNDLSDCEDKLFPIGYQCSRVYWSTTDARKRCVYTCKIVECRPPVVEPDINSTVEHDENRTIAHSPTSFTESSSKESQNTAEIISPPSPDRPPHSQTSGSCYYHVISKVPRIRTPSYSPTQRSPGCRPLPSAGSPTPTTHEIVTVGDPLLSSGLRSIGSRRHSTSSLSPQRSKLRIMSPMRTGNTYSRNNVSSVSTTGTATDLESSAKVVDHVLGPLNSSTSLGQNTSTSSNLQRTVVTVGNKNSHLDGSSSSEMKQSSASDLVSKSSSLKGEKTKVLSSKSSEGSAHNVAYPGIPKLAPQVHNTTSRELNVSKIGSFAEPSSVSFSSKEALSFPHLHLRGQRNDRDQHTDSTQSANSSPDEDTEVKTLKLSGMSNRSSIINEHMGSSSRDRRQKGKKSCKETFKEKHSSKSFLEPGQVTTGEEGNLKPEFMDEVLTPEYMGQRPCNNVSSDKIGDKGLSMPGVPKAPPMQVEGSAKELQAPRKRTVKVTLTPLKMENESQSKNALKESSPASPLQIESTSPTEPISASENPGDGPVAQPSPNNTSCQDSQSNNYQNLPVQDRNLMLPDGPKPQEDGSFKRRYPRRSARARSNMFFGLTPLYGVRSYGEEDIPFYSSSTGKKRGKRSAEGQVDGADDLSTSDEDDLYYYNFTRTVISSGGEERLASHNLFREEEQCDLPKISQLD
Chain of Histone-lysine N-methyltransferase 2A (Q03164 2719-3969 limits assumed): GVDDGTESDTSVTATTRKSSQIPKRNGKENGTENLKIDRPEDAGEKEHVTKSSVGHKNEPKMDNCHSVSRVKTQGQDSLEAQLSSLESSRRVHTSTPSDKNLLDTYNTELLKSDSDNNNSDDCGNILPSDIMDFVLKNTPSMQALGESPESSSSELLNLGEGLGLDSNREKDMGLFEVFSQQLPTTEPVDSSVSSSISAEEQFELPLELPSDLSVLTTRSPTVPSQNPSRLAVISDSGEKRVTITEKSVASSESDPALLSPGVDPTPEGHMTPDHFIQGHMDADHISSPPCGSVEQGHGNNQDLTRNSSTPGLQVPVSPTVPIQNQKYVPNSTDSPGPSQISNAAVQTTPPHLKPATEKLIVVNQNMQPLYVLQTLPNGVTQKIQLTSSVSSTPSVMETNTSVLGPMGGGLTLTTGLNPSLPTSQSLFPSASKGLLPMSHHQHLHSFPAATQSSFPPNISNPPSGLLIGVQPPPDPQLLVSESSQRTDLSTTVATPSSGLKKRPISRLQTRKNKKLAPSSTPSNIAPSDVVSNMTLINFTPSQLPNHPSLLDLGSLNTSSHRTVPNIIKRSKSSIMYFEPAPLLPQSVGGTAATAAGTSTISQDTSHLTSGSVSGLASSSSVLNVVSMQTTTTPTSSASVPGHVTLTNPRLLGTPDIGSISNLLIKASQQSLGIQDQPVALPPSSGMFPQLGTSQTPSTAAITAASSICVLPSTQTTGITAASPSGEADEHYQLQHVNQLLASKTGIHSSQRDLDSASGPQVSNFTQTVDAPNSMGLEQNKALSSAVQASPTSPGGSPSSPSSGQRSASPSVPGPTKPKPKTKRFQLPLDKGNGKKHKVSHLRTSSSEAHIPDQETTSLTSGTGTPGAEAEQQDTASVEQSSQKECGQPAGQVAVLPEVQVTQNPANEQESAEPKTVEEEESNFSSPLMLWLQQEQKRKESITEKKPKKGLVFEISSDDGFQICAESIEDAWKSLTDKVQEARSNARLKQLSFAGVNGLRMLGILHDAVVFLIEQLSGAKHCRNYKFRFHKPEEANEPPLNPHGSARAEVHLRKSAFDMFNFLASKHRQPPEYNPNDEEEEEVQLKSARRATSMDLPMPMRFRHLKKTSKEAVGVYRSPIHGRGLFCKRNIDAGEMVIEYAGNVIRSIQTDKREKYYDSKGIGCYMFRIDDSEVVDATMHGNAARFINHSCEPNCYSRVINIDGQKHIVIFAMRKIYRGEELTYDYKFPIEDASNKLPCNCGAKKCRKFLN

SMILES	IC50
C=CC(=O)N1CCC(C(=O)NS(=O)(=O)c2ccc(C)cc2)(c2ccccc2)CC1	136 µM
C=CC(=O)N1CCC(C(=O)O)(c2ccc(C)cc2)CC1	495 µM
C=CC(=O)N1CCC(C(=O)O)(c2cccc(OCC)c2)CC1	51 µM
C=CC(=O)N1CCC(C(=O)NS(=O)(=O)c2ccc(OC)cc2)(c2ccccc2)CC1	76 µM
C=CC(=O)N1CCC(C(=O)NS(=O)(=O)c2ccc(F)cc2)(c2ccccc2)CC1	74 µM
C=CC(=O)N1CCC(C(=O)NS(=O)(=O)CC)(c2ccccc2)CC1	114 µM
C=CC(=O)N1CCC(C(=O)NS(=O)(=O)c2ccc(Cl)cc2)(c2ccccc2)CC1	153 µM
C=CC(=O)N1CCC(C(=O)O)(c2ccc(N(C)C)cc2)CC1	827 µM
